Experimental data reported in ChEMBL document CHEMBL1132951, “Resistance-modifying agents. 9. Synthesis and biological properties of benzimidazole inhibitors of the DNA repair enzyme poly(ADP-ribose) polymerase” (J Med Chem, 2000).
pIC50, pKi: −log10 of the molar value.

Assays:
[1] = target: T1, Poly [ADP-ribose] polymerase 1 (Homo sapiens, UniProt P09874)
[2] = tested on: A2780; test: Potentiation of growth inhibition of A2780 by compound alone in experiment 1; assay type: functional, cell-based; settings: Homo sapiens
Outline: (§1)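 A2780 cells were grown in HEPES-RPMI 1640 + 10% FCS and seeded at 2.0–2.5 × 10^3 per well. After overnight attachment (16–24 h) they were exposed for 72 h to graded temozolomide or topotecan ± 10 μM PARP inhibitor (1% DMSO). Sulforhodamine B read at 570 nm, 5 replicate wells, % of matched control. IC50 by nonlinear regression; potentiation is IC50 alone over IC50 with inhibitor.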

[3] = tested on: A2780; test: Potentiation of growth inhibition of A2780 cells by compound alone in experiment 2; assay type: functional, cell-based; settings: Homo sapiens
Outline: as §1

[4] = tested on: A2780; test: Potentiation of growth inhibition of A2780 cells along with 10 uM NU1085 in experiment 1; assay type: functional, cell-based; settings: Homo sapiens
Outline: as §1

[5] = tested on: A2780; test: Potentiation of growth inhibition of A2780 cells along with 10 uM NU1085 in experiment 2; assay type: functional, cell-based; settings: Homo sapiens
Outline: as §1

[6] = tested on: A2780; test: Potentiation factor at 50% growth inhibition (IC50 of compound to that of compound along with PARP inhibitor) in experiment 1; assay type: functional, Homo sapiens
Outline: as §1

[7] = tested on: A2780; test: Potentiation factor at 50% growth inhibition (IC50 of compound to that of compound along with PARP inhibitor) in experiment 2; assay type: functional, Homo sapiens
Outline: as §1

[8] = tested on: A2780; test: Potentiation of growth inhibition of A2780 cells by compound alone in experiment 1; assay type: functional, cell-based; settings: Homo sapiens
Outline: as §1

[9] = target: T1, Poly [ADP-ribose] polymerase 1; test: In vitro inhibition against human full length PARP protein
Outline: (§2)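 Baculovirus-expressed, purified human full-length PARP (20 nM) with DNase I-activated calf thymus DNA (10 μg/mL) and NAD+ (500 μM, with [32P]NAD+). Run in 50 mM Tris pH 8.0, 10 mM MgCl2, 1 mM TCEP, 2% DMSO, 25 °C, 5 min (linear to 8 min). Stopped with ice-cold TCA and filtered. Acid-insoluble [32P]ADP-ribose read by phosphorimager. Ki from competitive-inhibition fit; tight-binding equation where needed.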

[10] = target: T1, Poly [ADP-ribose] polymerase 1; test: In vitro inhibition against human full length PARP protein; IA means inactive
Outline: as §2

T1 sequence (P09874 whole entry): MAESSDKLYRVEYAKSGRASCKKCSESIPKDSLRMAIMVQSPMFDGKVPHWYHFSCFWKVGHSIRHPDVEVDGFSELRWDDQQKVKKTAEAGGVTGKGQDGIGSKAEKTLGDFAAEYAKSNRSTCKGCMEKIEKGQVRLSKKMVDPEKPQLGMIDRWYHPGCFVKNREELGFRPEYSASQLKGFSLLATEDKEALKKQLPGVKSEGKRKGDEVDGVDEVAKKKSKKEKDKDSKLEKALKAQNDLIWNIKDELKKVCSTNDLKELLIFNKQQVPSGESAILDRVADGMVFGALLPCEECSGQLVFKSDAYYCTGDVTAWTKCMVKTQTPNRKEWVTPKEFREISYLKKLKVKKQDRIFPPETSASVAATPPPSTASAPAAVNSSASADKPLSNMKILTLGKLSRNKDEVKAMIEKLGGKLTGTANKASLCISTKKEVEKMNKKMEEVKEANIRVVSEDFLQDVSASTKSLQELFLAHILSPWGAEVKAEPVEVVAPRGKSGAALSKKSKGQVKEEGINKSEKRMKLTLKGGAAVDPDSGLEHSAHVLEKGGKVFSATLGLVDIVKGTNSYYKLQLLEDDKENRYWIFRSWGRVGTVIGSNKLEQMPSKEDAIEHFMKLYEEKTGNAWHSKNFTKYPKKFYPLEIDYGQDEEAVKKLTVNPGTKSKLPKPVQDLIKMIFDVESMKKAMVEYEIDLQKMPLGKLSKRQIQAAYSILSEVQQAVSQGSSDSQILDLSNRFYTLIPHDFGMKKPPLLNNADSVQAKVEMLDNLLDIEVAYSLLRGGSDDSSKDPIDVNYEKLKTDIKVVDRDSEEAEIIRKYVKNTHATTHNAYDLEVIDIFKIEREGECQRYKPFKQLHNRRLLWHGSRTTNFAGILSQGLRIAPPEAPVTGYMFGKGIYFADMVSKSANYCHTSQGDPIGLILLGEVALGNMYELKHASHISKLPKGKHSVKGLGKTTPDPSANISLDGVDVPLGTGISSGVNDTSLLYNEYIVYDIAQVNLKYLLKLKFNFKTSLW

**Q.** `NC(=O)c1cccc2[nH]c(-c3ccccc3C(F)(F)F)nc12` was tested. Which pKi [1] did it give?
**A.** Its pKi is 6.72.

**Q.** With `CCOC(=O)c1ccc(-c2nc3c(C(N)=O)cccc3[nH]2)cc1` as the compound, how does the pKi [1] read?
**A.** Its pKi is 8.09.

**Q.** With `COc1ccc(-c2nc3c(C(N)=O)cccc3n2C(=O)OCc2ccccc2)cc1` as the compound, how does the pKi [1] read?
**A.** The pKi was 6.28.

**Q.** With `Cc1nc2c(C(N)=O)cccc2[nH]1` as the compound, how does the pKi [1] read?
**A.** Its pKi is 7.00.

**Q.** `Cn1nnc2c(C(N)=O)ncn2c1=O` [TEMOZOLOMIDE] was tested. Which pIC50 [2] did it give?
**A.** Its pIC50 is 3.28.

**Q.** What about the pIC50 [3] of the same compound?
**A.** Its pIC50 is 3.43.

**Q.** And the pIC50 [4]?
**A.** The pIC50 was 3.73.

**Q.** And the pIC50 [5]?
**A.** The pIC50 was 3.74.

**Q.** And the PF50 [6]?
**A.** Its PF50 is 2.8.

**Q.** And the PF50 [7]?
**A.** Its PF50 is 2.

**Q.** With `COc1cc(-c2nc3c(C(N)=O)cccc3[nH]2)cc(OC)c1OC` as the compound, how does the pKi [1] read?
**A.** The pKi was 6.87.

**Q.** How did the pKi [1] turn out when `NC(=O)c1cccc2nc(-c3ccc(O)cc3)[nH]c12` was run?
**A.** Its pKi is 8.22.

**Q.** `NC(=O)c1cccc2[nH]c(-c3ccccc3Cl)nc12` was tested. Which pKi [1] did it give?
**A.** The pKi was 8.03.

**Q.** With `N#Cc1ccc(-c2nc3c(C(N)=O)cccc3[nH]2)cc1` as the compound, how does the pKi [1] read?
**A.** Its pKi is 8.40.

**Q.** `CC[C@@]1(O)C(=O)OCc2c1cc1n(c2=O)Cc2cc3c(CN(C)C)c(O)ccc3nc2-1` [TOPOTECAN] was tested. Which pIC50 [8] did it give?
**A.** The pIC50 was 4.65.

**Q.** And the pIC50 [3]?
**A.** The pIC50 was 4.66.

**Q.** And the pIC50 [4]?
**A.** Its pIC50 is 5.11.

**Q.** And the pIC50 [5]?
**A.** The pIC50 was 5.06.

**Q.** What about the PF50 [6] of the same compound?
**A.** Its PF50 is 2.9.

**Q.** What about the PF50 [7] of the same compound?
**A.** The PF50 was 2.5.

**Q.** How did the pKi [1] turn out when `NC(=O)c1cccc2[nH]c(-c3ccccc3F)nc12` was run?
**A.** The pKi was 8.05.

**Q.** `NC(=O)c1cccc2[nH]c(-c3ccc([N+](=O)[O-])cc3)nc12` was tested. Which pKi [9] did it give?
**A.** Its pKi is 8.10.

**Q.** How did the pKi [1] turn out when `CN(C)c1ccc(-c2nc3c(C(N)=O)cccc3[nH]2)cc1` was run?
**A.** The pKi was 8.24.

**Q.** With `C=CCOc1cc(-c2nc3c(C(N)=O)cccc3[nH]2)ccc1OC` as the compound, how does the pKi [1] read?
**A.** The pKi was 8.03.

**Q.** `COc1ccccc1-c1nc2c(C(N)=O)cccc2[nH]1` was tested. Which pKi [1] did it give?
**A.** Its pKi is 6.90.

**Q.** How did the pKi [1] turn out when `COc1ccc(-c2nc3c(C(N)=O)cccc3[nH]2)cc1OC` was run?
**A.** Its pKi is 8.27.

**Q.** `NC(=O)c1cccc2[nH]c(C(F)(F)F)nc12` was tested. Which pKi [1] did it give?
**A.** Its pKi is 6.46.

**Q.** `COc1cc(-c2nc3c(C(N)=O)cccc3[nH]2)ccc1O` was tested. Which pKi [1] did it give?
**A.** The pKi was 7.89.

**Q.** How did the pKi [1] turn out when `NC(=O)c1cccc2[nH]c(-c3cccc(Cl)c3)nc12` was run?
**A.** Its pKi is 8.08.

**Q.** With `NC(=O)c1cccc2[nH]cnc12` as the compound, how does the pKi [1] read?
**A.** The pKi was 7.02.

**Q.** `CNC(=O)c1cccc2[nH]c(-c3ccc(O)cc3)nc12` was tested. Which Ki [10] did it give?
**A.** Its Ki is “Not Active”.

**Q.** How did the pKi [1] turn out when `NC(=O)c1cccc2[nH]c(-c3ccc4c(c3)OCO4)nc12` was run?
**A.** The pKi was 8.23.

**Q.** `NC(=O)c1cccc2[nH]c(-c3cccc(CO)c3)nc12` was tested. Which pKi [1] did it give?
**A.** Its pKi is 8.17.

**Q.** How did the pKi [1] turn out when `COc1ccc(-c2nc3c(C(N)=O)cccc3[nH]2)cc1` was run?
**A.** The pKi was 8.17.

**Q.** How did the pKi [1] turn out when `NC(=O)c1cccc2[nH]c(-c3ccc(C(F)(F)F)cc3)nc12` was run?
**A.** Its pKi is 8.92.

**Q.** How did the pKi [1] turn out when `COc1ccc(-c2nc3c(C(N)=O)cccc3n2C)cc1` was run?
**A.** The pKi was 7.49.

**Q.** `CC(C)[Si](OCc1ccc(-c2nc3c(C(N)=O)cccc3[nH]2)cc1)(C(C)C)C(C)C` was tested. Which pKi [1] did it give?
**A.** The pKi was 7.07.

**Q.** How did the pKi [1] turn out when `NC(=O)c1cccc2[nH]c(-c3ccc(C(=O)O)cc3)nc12` was run?
**A.** Its pKi is 6.54.

**Q.** With `NC(=O)c1cccc2nc(-c3ccc(Cl)cc3)[nH]c12` as the compound, how does the pKi [1] read?
**A.** Its pKi is 8.52.

**Q.** How did the pKi [1] turn out when `NC(=O)c1cccc2nc(-c3ccc(N)cc3)[nH]c12` was run?
**A.** The pKi was 7.96.

**Q.** With `NC(=O)c1cccc2[nH]c(-c3ccccc3CO)nc12` as the compound, how does the pKi [1] read?
**A.** The pKi was 7.97.

**Q.** With `NC(=O)c1cccc2[nH]c(-c3ccc(CO)cc3)nc12` as the compound, how does the pKi [1] read?
**A.** The pKi was 8.80.

**Q.** With `NC(=O)c1cccc2[nH]c(-c3cccc(C(F)(F)F)c3)nc12` as the compound, how does the pKi [1] read?
**A.** Its pKi is 8.10.

**Q.** How did the pKi [1] turn out when `COc1ccc(-c2nc3c(C(N)=O)cccc3[nH]2)cc1O` was run?
**A.** The pKi was 8.70.

**Q.** With `O=C(O)c1cccc2[nH]c(-c3ccc(O)cc3)nc12` as the compound, how does the pKi [1] read?
**A.** The pKi was 5.00.

**Q.** With `CNC(=O)c1cccc2[nH]c(-c3ccc(OC)cc3)nc12` as the compound, how does the Ki [10] read?
**A.** The Ki was “Not Active”.

**Q.** How did the pKi [1] turn out when `NC(=O)c1cccc2[nH]c(-c3cccc(O)c3)nc12` was run?
**A.** Its pKi is 8.20.
